Measurements reported in ChEMBL document CHEMBL4715802, “Novel Irreversible Agonists Acting at the A Adenosine Receptor” (J Med Chem, 2016).
The source made the active and inactive calls. The rule behind the calls is not given here.

Each compound was assayed against T1, Adenosine receptor A1 (Homo sapiens) (UniProt P30542) (assay: Binding affinity to human adenosine A1 receptor expressed in Flp-In-CHO cell membranes assessed as [3H]DPCPX binding level at 10 uM incubated for 1 hr followed by washing by liquid scintillation counting based equilibrium radioligand binding assay). Conditions: Cell membrane.
T1 sequence (whole entry): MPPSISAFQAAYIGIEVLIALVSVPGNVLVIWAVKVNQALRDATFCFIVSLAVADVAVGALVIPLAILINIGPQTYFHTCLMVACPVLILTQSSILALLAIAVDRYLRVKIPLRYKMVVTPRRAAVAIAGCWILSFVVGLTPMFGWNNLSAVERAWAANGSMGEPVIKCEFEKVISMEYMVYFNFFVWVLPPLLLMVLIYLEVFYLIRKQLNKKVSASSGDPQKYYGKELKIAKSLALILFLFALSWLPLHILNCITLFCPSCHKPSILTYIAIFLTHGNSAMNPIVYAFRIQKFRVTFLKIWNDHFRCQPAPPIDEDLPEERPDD
Procedure, shortened: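 Membranes from A1AR-FlpInCHO cells were pre-incubated with 10 µM ligand in PBS with 1 unit ADA for 1 h at 37°C. They were then washed 3× with PBS, with 1 h at 37°C between washes, and resuspended in HME buffer. [3H]DPCPX at 0.1–12 nM was bound for 1 h at 37°C, filtered and β-counted. Nonspecific binding was defined with 1 µM SLV320. Results are expressed as % of buffer-pretreated Bmax, from three experiments in duplicate.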

SMILES | Activity [%]
CCNC(=O)[C@H]1O[C@@H](n2cnc3c(N)ncnc32)[C@H](O)[C@@H]1O | 108

Same assay, conditions: Cell membrane, filed as agonist

SMILES | Activity [%]
O=C(NCc1ccc(Nc2ncnc3c2ncn3[C@@H]2O[C@H](CO)[C@@H](O)[C@H]2O)cc1)c1ccc(S(=O)(=O)F)cc1 | 16

The compounds below were run against T1, Adenosine receptor A1 (Homo sapiens) (assay: Binding affinity to human adenosine A1 receptor expressed in Sf9 cells assessed protein melting temperature at 10 uM incubated for 30 mins by Thermo-fluor assay). Conditions: Cell membrane, filed as agonist.
Format: cell membranes
Procedure, shortened: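 Human A1AR was purified from Sf9 cells in LMNG/CHS. 0.2 µg receptor was incubated with 10 µM compound for 20 h at 4°C in HEPES pH 7.5 buffer with ADA. CPM dye at 10 µM final was added for 30 min at rt. The sample was heated from 4 to 80°C in 3° steps, holding 90 s each, and fluorescence was read at 380/470 nm to derive Tm. Three experiments in duplicate.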

SMILES | Tm [°C]
O=C(NCc1ccc(Nc2ncnc3c2ncn3[C@@H]2O[C@H](CO)[C@@H](O)[C@H]2O)cc1)c1ccc(S(=O)(=O)F)cc1 | 46.7
CCNC(=O)[C@H]1O[C@@H](n2cnc3c(N)ncnc32)[C@H](O)[C@@H]1O | 38.7

Each compound was assayed on Flp-In-CHO (assay: Stimulation of ERK1/2 phosphorylation in Flp-In-CHO cells incubated for 5 mins). Conditions: Cricetulus griseus.
Format: cell-based
Procedure, shortened: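 A1AR-FlpInCHO cells were seeded at 4×10^4/well and serum-starved for about 18 h. Cells were stimulated with agonist for 5 min at 37°C, then lysed, and pERK1/2 was detected by SureFire. […] Curves were fitted for pEC50 and Emax. Three experiments in duplicate.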

SMILES | Activity
O=C(NCc1ccc(Nc2ncnc3c2ncn3[C@@H]2O[C@H](CO)[C@@H](O)[C@H]2O)cc1)c1ccc(S(=O)(=O)F)cc1 | inactive
CCNC(=O)[C@H]1O[C@@H](n2cnc3c(N)ncnc32)[C@H](O)[C@@H]1O | inactive

The compounds below were run against T2, Adenosine receptor A1 (Homo sapiens, UniProt P30542) (assay: Irreversible agonist activity at human adenosine A1 receptor expressed in Flp-In-CHO cells assessed as stimulation of ERK1/2 phosphorylation incubated for 5 mins). Conditions: not given.
T2 sequence (P30542 whole entry): T1 sequence (whole entry)
Format: cell-based

SMILES | EC50 [µM]
O=C(NCc1ccc(Nc2ncnc3c2ncn3[C@@H]2O[C@H](CO)[C@@H](O)[C@H]2O)cc1)c1ccc(S(=O)(=O)F)cc1 | 0.001

Each compound was assayed against T1, Adenosine receptor A1 (Homo sapiens) (assay: Binding affinity to human adenosine A1 receptor expressed in Flp-In-CHO cell membranes assessed as basal [35S]GTP-gamma-S incorporation level at 10 uM incubated for 40 mins followed by washing by liquid scintillation counting). Conditions: Cell membrane.
Procedure, shortened: (§1)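 Membranes were pretreated with 10 µM ligand and washed as for the [3H]DPCPX assay. […] 300 pM [35S]GTPγS was then added for 40 min at 20°C, followed by filtration and counting. Values are normalised to NECA-stimulated vehicle-pretreated membranes.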

SMILES | Activity [%]
O=C(NCc1ccc(Nc2ncnc3c2ncn3[C@@H]2O[C@H](CO)[C@@H](O)[C@H]2O)cc1)c1ccc(S(=O)(=O)F)cc1 | 134
CCNC(=O)[C@H]1O[C@@H](n2cnc3c(N)ncnc32)[C@H](O)[C@@H]1O | 57

These compounds were tested against T1, Adenosine receptor A1 (Homo sapiens) (assay: Irreversible agonist activity at human adenosine A1 receptor expressed in Flp-In-CHO cells assessed as induction of positive change of cellular impedance at 1 uM incubated for 2 hrs by xCELLigence real-time cell analysis). Conditions: filed as agonist.
Format: cell-based
Procedure, shortened: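 A1AR-FlpInCHO cells were serum-starved for about 18 h and equilibrated for at least 1 h at 37°C. 1 µM agonist or vehicle was added and impedance was recorded at 15 s intervals. […] Three experiments in duplicate.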

SMILES | Activity
O=C(NCc1ccc(Nc2ncnc3c2ncn3[C@@H]2O[C@H](CO)[C@@H](O)[C@H]2O)cc1)c1ccc(S(=O)(=O)F)cc1 | Active
CCNC(=O)[C@H]1O[C@@H](n2cnc3c(N)ncnc32)[C@H](O)[C@@H]1O | Active

These compounds were tested against T1, Adenosine receptor A1 (Homo sapiens) (assay: Irreversible agonist activity at human adenosine A1 receptor expressed in Flp-In-CHO cells assessed as induction of positive change of cellular impedance at 1 uM incubated for 1.5 hrs followed by addition of 1 uM A1AR selective antagonist SLV320 by xCELLigence real-time cell analysis). Conditions: filed as agonist.
Format: cell-based
Procedure, shortened: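 A1AR-FlpInCHO cells were seeded at 4×10^4/well, serum-starved for about 18 h, and equilibrated in the impedance reader for at least 1 h at 37°C. Cells were exposed to 1 µM agonist and impedance was recorded every 15 s. After about 1.5–1.7 h, 1 µM SLV320 was added and recording continued. […] Three experiments in duplicate.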

SMILES | Activity
O=C(NCc1ccc(Nc2ncnc3c2ncn3[C@@H]2O[C@H](CO)[C@@H](O)[C@H]2O)cc1)c1ccc(S(=O)(=O)F)cc1 | Active

These compounds were tested against T3, Adenosine receptor A3 (Homo sapiens, UniProt P0DMS8) (assay: Irreversible agonist activity at human adenosine A3 receptor expressed in Flp-In-CHO cells assessed as effect on forskolin-induced cAMP accumulation incubated for 30 mins by LANCE cAMP detection assay). Conditions: not given.
T3 sequence (P0DMS8 whole entry): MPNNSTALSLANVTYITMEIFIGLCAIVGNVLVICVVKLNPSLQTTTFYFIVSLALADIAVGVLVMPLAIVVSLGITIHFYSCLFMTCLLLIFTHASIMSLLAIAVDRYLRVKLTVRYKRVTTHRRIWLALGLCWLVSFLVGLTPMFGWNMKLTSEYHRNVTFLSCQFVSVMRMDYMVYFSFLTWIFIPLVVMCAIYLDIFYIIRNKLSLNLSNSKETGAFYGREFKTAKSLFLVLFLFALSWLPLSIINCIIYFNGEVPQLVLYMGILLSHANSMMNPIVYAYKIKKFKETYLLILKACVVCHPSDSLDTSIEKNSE
Format: functional, cell-based
Procedure, shortened: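 For Gi/o-coupled A1 or A3 FlpInCHO cells, cells were preincubated for 30 min at 37°C in stimulation buffer containing 10 µM rolipram. Agonist (10 pM–10 µM) was then added with 3 µM forskolin for 30 min at 37°C. The reaction was stopped with ethanol, cells were lysed, and cAMP was read by LANCE TR-FRET. […] Three to four experiments in duplicate.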

SMILES | EC50 [µM]
O=C(NCc1ccc(Nc2ncnc3c2ncn3[C@@H]2O[C@H](CO)[C@@H](O)[C@H]2O)cc1)c1ccc(S(=O)(=O)F)cc1 | 0.135

Each compound was assayed against T1, Adenosine receptor A1 (Homo sapiens). Conditions: Sf9, Cell membrane, filed as agonist, dose 10.0 µM, time 30.0 min.

SMILES | ΔTm [°C]
CCNC(=O)[C@H]1O[C@@H](n2cnc3c(N)ncnc32)[C@H](O)[C@@H]1O | 4

These compounds were tested against T4, Adenosine receptor A2b (Homo sapiens, UniProt P29275) (assay: Irreversible agonist activity at human adenosine A2B receptor expressed in Flp-In-CHO cells assessed as effect on forskolin-induced cAMP accumulation incubated for 30 mins by LANCE cAMP detection assay). Conditions: not given.
T4 sequence (P29275 whole entry): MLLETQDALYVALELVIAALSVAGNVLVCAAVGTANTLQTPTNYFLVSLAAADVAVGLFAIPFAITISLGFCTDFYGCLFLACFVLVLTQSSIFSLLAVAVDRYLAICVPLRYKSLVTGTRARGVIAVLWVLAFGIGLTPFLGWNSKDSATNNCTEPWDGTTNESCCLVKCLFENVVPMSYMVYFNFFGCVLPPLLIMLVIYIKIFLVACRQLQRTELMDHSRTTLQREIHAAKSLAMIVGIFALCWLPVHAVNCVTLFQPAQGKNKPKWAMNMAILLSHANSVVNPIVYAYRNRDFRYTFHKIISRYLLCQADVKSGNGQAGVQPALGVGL
Format: functional, cell-based
Procedure, shortened: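 A2BAR-FlpInCHO cells in stimulation buffer with rolipram were exposed to agonist with no preincubation, then stopped with ethanol, lysed, and cAMP was detected by LANCE. Three to four experiments in duplicate.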

SMILES | EC50 [µM]
O=C(NCc1ccc(Nc2ncnc3c2ncn3[C@@H]2O[C@H](CO)[C@@H](O)[C@H]2O)cc1)c1ccc(S(=O)(=O)F)cc1 | 0.117

What follows are compounds tested on Flp-In-CHO (assay: Effect on forskolin-induced cAMP accumulation in Flp-In-CHO cells incubated for 30 mins by LANCE cAMP detection assay). Conditions: Cricetulus griseus.
Format: functional, cell-based

SMILES | Activity
O=C(NCc1ccc(Nc2ncnc3c2ncn3[C@@H]2O[C@H](CO)[C@@H](O)[C@H]2O)cc1)c1ccc(S(=O)(=O)F)cc1 | inactive
CCNC(=O)[C@H]1O[C@@H](n2cnc3c(N)ncnc32)[C@H](O)[C@@H]1O | inactive

Each compound was assayed against T1, Adenosine receptor A1 (Homo sapiens) (assay: Binding affinity to human adenosine A1 receptor expressed in NECA-pre-treated Flp-In-CHO cell membranes assessed as [35S]GTP-gamma-S incorporation level at 10 uM incubated for 40 mins followed by washing by liquid scintillation counting). Conditions: Cell membrane.
Procedure, shortened: as §1

SMILES | Activity [%]
CCNC(=O)[C@H]1O[C@@H](n2cnc3c(N)ncnc32)[C@H](O)[C@@H]1O | 99

Same assay, conditions: Cell membrane, filed as agonist

SMILES | Activity
O=C(NCc1ccc(Nc2ncnc3c2ncn3[C@@H]2O[C@H](CO)[C@@H](O)[C@H]2O)cc1)c1ccc(S(=O)(=O)F)cc1 | Active

The compounds below were run against T2, Adenosine receptor A1 (assay: Irreversible agonist activity at human adenosine A1 receptor expressed in Flp-In-CHO cells assessed as effect on forskolin-induced cAMP accumulation incubated for 30 mins by LANCE cAMP detection assay). Conditions: not given.
Format: functional, cell-based
Procedure, shortened: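 For Gi/o-coupled A1 or A3 FlpInCHO cells, cells were preincubated for 30 min at 37°C in stimulation buffer containing 10 µM rolipram. Agonist (10 pM–10 µM) was then added with 3 µM forskolin for 30 min at 37°C. The reaction was stopped with ethanol, cells were lysed, and cAMP was read by LANCE TR-FRET. Three to four experiments in duplicate.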

SMILES | EC50 [µM]
O=C(NCc1ccc(Nc2ncnc3c2ncn3[C@@H]2O[C@H](CO)[C@@H](O)[C@H]2O)cc1)c1ccc(S(=O)(=O)F)cc1 | 0.000912
